Measured values from ChEMBL document CHEMBL4011636, “Utilization of an Active Site Mutant Receptor for the Identification of Potent and Selective Atypical 5-HT2C Receptor Agonists” (J Med Chem, 2017).

Assays:
[1] = target: T1, 5-hydroxytryptamine receptor 2C (Homo sapiens, UniProt P28335); experiment: Agonist activity at recombinant human 5-HT2C receptor expressed in HEK293E cells assessed as induction of intracellular Ca2+ levels after 90 secs by Fluo-4-dye based FLIPR assay; assay type: functional, cell-based, HEK293
T1 sequence (P28335 whole entry): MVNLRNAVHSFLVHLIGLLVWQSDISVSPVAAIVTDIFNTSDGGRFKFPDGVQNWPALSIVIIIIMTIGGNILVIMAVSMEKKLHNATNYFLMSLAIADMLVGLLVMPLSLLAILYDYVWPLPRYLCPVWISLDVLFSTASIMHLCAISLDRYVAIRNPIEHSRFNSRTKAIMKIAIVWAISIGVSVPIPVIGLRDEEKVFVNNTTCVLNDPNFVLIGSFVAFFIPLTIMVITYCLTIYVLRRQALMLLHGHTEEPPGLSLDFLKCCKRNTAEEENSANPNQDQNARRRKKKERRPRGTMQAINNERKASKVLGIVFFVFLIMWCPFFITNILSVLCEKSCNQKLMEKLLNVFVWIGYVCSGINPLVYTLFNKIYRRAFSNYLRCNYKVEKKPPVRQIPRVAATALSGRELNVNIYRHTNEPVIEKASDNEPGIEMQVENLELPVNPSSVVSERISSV
Outline: (§1)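 HEK293E cells stably expressing human receptor (VNV isoform for 5-HT2C; ~400−795 fmol/mg protein), grown in DMEM with 10% dialyzed FBS and G418. Cells plated at 20 000/well in serum-free DMEM overnight at 37 °C, then loaded 1 h at room temperature with 5 μM Fluo-4 in HBSS/25 mM HEPES. Eleven compound concentrations added on FLIPR, Ca2+ signal read for 90 s. EC50 from a four-parameter logistic fit, at least triplicate.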

[2] = target: 5-hydroxytryptamine receptor 2B (Homo sapiens, UniProt P41595); experiment: Agonist activity at recombinant human 5-HT2B receptor expressed in HEK293E cells assessed as induction of intracellular Ca2+ levels after 90 secs by Fluo-4-dye based FLIPR assay; assay type: cell-based, HEK293; outline: as §1
[3] = target: T2, 5-hydroxytryptamine receptor 2C (Homo sapiens) (UniProt P28335); experiment: Intrinsic activity at recombinant human 5-HT2C receptor expressed in HEK293E cells assessed as induction of intracellular Ca2+ levels after 90 secs by Fluo-4-dye based FLIPR assay relative to serotonin; assay type: functional, cell-based; settings: HEK293
T2 sequence (whole entry): T1 sequence (P28335 whole entry)
Outline: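 FLIPR Fluo-4 Ca2+ assay in HEK293E cells stably expressing the human receptor (VNV isoform for 5-HT2C), eleven-point concentration series, 90 s read. Response normalized to 3 μM serotonin on the same plate (defined as IA = 1). Intrinsic activity taken from a four-parameter logistic fit.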

[4] = target: 5-hydroxytryptamine receptor 2A (Homo sapiens, UniProt P28223); experiment: Agonist activity at recombinant human 5-HT2A receptor expressed in HEK293E cells assessed as induction of intracellular Ca2+ levels after 90 secs by Fluo-4-dye based FLIPR assay; assay type: cell-based, HEK293; outline: as §1
[5] = Metabolic stability in human liver microsomes assessed as parent compound remaining at […] after 10 mins; assay type: ADME, microsome; settings: read-out: Stability
[6] = Metabolic stability in rat liver microsomes assessed as parent compound remaining at […] after 10 mins; assay type: ADME, microsome; settings: read-out: Stability

5-hydroxytryptamine receptor 2A, sequence (P28223 whole entry): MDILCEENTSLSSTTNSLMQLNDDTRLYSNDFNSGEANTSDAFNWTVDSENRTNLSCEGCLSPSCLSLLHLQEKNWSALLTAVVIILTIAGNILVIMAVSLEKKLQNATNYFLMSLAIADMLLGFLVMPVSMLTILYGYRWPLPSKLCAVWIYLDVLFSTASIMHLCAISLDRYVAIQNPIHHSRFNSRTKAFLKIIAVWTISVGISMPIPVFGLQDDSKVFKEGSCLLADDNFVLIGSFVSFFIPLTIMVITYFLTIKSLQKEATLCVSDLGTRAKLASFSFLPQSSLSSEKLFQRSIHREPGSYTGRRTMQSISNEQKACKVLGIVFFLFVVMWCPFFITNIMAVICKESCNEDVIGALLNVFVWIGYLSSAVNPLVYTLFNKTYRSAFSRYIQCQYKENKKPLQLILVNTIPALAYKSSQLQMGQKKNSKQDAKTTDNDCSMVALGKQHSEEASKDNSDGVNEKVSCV
5-hydroxytryptamine receptor 2B, sequence (P41595 whole entry): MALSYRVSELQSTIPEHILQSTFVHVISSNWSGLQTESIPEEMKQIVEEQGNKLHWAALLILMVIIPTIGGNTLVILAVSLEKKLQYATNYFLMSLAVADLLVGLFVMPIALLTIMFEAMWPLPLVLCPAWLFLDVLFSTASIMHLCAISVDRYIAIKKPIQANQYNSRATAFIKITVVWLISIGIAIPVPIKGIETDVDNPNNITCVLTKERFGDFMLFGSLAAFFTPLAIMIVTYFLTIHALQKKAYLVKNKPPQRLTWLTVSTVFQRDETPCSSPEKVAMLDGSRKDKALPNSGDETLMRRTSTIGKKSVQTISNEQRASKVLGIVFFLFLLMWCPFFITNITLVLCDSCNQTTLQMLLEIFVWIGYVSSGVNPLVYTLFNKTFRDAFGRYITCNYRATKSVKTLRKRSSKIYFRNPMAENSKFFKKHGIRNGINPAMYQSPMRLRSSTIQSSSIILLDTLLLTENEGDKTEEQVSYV

| EC50 [1] | EC50 [2] | Intrinsic activity [3] | EC50 [4] | remaining at 10 min [5] | remaining at 10 min [6] | Structure (SMILES) |
| --- | --- | --- | --- | --- | --- | --- |
| 0.007 µM | > 5 µM | 1.1 | > 10 µM |  |  | CCn1nc(-c2cccc3ccncc23)cc1-c1ccc(N)nn1 |
| 0.024 µM | > 10 µM | 1 | > 10 µM | 24% | 1% | Cc1nc(-c2cccc3ccccc23)sc1C(=O)N1CCCCC1 |
| 3.46 to 5 µM | > 10 µM | 0.3 | > 10 µM |  |  | CCn1nc(-c2cccc3ccccc23)cc1-c1ccnn1C |
| 4.53 to 4.73 µM | > 10 µM | 0.3 | > 10 µM |  |  | CCn1nc(-c2cccc3ncccc23)cc1-c1cccnn1 |
| 0.025 to 0.04 µM | > 10 µM | 1.2 | > 5 µM | 12% |  | Cn1nc(-c2cccc3ccccc23)cc1-c1cccnn1 |
| 3.85 to 4.39 µM | > 10 µM | 0.2 | > 10 µM |  |  | CCn1nc(-c2cccc3ccccc23)cc1-c1cncn1C |
| 0.015 µM | > 10 µM | 1.2 | 0.884 µM | 17% |  | CCn1nc(-c2cccc3ccccc23)cc1-c1cccnn1 |
| 0.576 to 0.613 µM | > 5 µM | 0.8 | > 5 µM |  |  | CCn1nc(-c2cccc3ccccc23)cc1-c1ccccn1 |
| 0.058 to 0.088 µM | > 10 µM | 0.9 | 0.093 to 0.126 µM | 15% |  | Cn1ccnc1-c1cc(-c2cccc3ccccc23)nn1C |
| 1.52 to 2.27 µM | > 10 µM | 0.6 | > 10 µM |  |  | O=C(c1cnc(-c2cccc3ccccc23)s1)N1CCOCC1 |
| 1.8 to 3.53 µM | > 10 µM | 0.7 | > 10 µM |  |  | Cn1cc(-c2cccc3ccccc23)nc1C(=O)N1CCC(CO)CC1 |
| 0.315 to 0.396 µM | > 10 µM | 0.6 | > 10 µM |  |  | CCn1nc(-c2ccnc3ccccc23)cc1-c1cccnn1 |
| 1.04 µM | > 10 µM | 0.4 | > 10 µM |  |  | Cc1nc(-c2cccc3ccccc23)sc1C(=O)N1CCNCC1 |
| 0.027 to 0.037 µM | > 10 µM | 0.8 | > 10 µM | 5% |  | CCn1nc(-c2cccc3ccccc23)cc1-c1nccn1C |
| 1.6 µM | > 5 µM | 0.7 | > 5 µM |  |  | CCn1nc(-c2cccc3cnccc23)cc1-c1cccnn1 |
| 0.729 to 1.62 µM | > 10 µM | 0.6 | > 10 µM |  |  | O=C(c1nc(-c2cccc3ccccc23)cs1)N1CCOCC1 |
| 0.19 to 0.616 µM | > 10 µM | 0.7 | > 10 µM | 4% |  | CCn1nc(-c2cccc3ccccc23)cc1-c1ncnn1C |
| 0.45 µM | > 5 µM | 0.6 | 1.8 to 2.5 µM | 4% |  | CCn1nc(-c2cccc3ccccc23)cc1-c1nnnn1C |
| 1.7 to 1.9 µM | > 5 µM | 0.4 | > 5 µM |  |  | CCn1nc(-c2cccc3ccccc23)cc1-c1ncccn1 |
| 0.013 to 0.019 µM | > 10 µM | 1 | > 10 µM |  |  | Cc1nc(-c2cccc3ccccc23)sc1C(=O)N(C)Cc1ccn(C)n1 |
| 0.291 to 0.518 µM | > 10 µM | 0.8 | > 10 µM |  |  | CCn1nc(-c2nccc3ccccc23)cc1-c1cccnn1 |
| 0.53 µM | > 10 µM | 0.7 | > 10 µM |  |  | CCn1nc(-c2cncc3ccccc23)cc1-c1cccnn1 |
| 0.013 to 0.043 µM | > 10 µM | 0.7 | > 10 µM | 16% |  | CCn1nc(-c2cccc3ccncc23)cc1-c1cccnn1 |
| 0.766 to 1.17 µM | > 10 µM | 0.6 | > 10 µM |  |  | O=C(c1csc(-c2cccc3ccccc23)n1)N1CCOCC1 |
| 2.78 µM | > 10 µM | 0.3 | > 10 µM |  |  | Cc1sc(-c2cccc3ccccc23)nc1C(=O)N1CCOCC1 |
| 0.059 to 0.072 µM | > 10 µM | 1 | > 10 µM |  |  | Cc1nc(-c2cccc3ccccc23)sc1C(=O)N(C)C |

Further lines, the compound ahead of its results:

| Structure (SMILES) | EC50 [1] | EC50 [2] | Intrinsic activity [3] | EC50 [4] | remaining at 10 min [5] | remaining at 10 min [6] |
| --- | --- | --- | --- | --- | --- | --- |
| O=C(c1csc(-c2cccc(Cl)c2Cl)n1)N1CCC(O)CC1 | 0.679 to 0.84 µM | > 10 µM | 0.7 | > 10 µM |  |  |
| Cc1nn(-c2cccc3ccccc23)nc1C(=O)N1CCC(CO)CC1 | 0.334 to 0.385 µM | > 10 µM | 1 | > 10 µM | 58% | 24% |
| Cc1nn(-c2cccc3ccccc23)cc1C(=O)N1CCC(CO)CC1 | 0.016 µM | > 10 µM | 1 | > 10 µM | 88% | 51% |
| Cc1oc(-c2cccc3ccccc23)nc1C(=O)N1CCC(CO)CC1 | 0.381 to 0.575 µM | > 10 µM | 1 | > 10 µM | 62% | 16% |
| Cc1nc(-c2cccc3ccccc23)n(C)c1C(=O)N1CCC(CO)CC1 | 1.87 µM | > 10 µM | 0.4 | > 10 µM |  |  |
| O=C(c1csc(-c2ccccc2Cl)n1)N1CCOCC1 | 4.6 µM | > 10 µM | 0.1 | > 10 µM |  |  |
| O=C(c1nnn(-c2cccc3ccccc23)n1)N1CCC(CO)CC1 | 4.1 to 10 µM | > 10 µM | 0.3 | > 10 µM |  |  |
| O=C(c1csc(-c2cccc(Cl)c2F)n1)N1CCOCC1 | 1.27 to 2.4 µM | > 10 µM | 0.3 | > 10 µM |  |  |
| Cc1nc(-c2cccc(Cl)c2Cl)sc1C(=O)N1CCOCC1 | > 10 µM | > 10 µM |  | > 10 µM |  |  |
| O=C(c1csc(-c2cccc(Cl)c2Cl)n1)N1CCCOCC1 | 0.32 to 0.733 µM | > 10 µM | 0.5 | > 10 µM |  |  |
| O=C(c1cnc(-c2cccc(Cl)c2Cl)s1)N1CCOCC1 | > 10 µM | > 10 µM |  | > 10 µM |  |  |
| O=C(c1csc(-c2cccc(Cl)c2Cl)n1)N1CC2CC1CO2 (stereo not given) | 0.129 to 0.315 µM | > 10 µM | 0.8 | > 10 µM |  |  |
| O=C(c1csc(-c2cccnc2)n1)N1CCOCC1 | > 10 µM | > 10 µM |  | > 10 µM |  |  |
| O=C(c1csc(-c2ccc(Cl)cc2Cl)n1)N1CCOCC1 | > 10 µM | > 10 µM |  | > 10 µM |  |  |
| Cc1nc(-c2cccc3ccccc23)sc1C(N)=O | > 10 µM | > 10 µM |  | > 10 µM |  |  |
| Cc1nc(-c2cccc3ccccc23)sc1C(=O)N(CCO)C(C)C | > 10 µM | > 10 µM |  | > 10 µM | 28% | 7% |
| Cc1sc(-c2cccc(Cl)c2Cl)nc1C(=O)N1CCOCC1 | 1.52 µM | > 10 µM | 0.6 | > 10 µM |  |  |
| O=C(c1csc(-c2cccc(Cl)c2Cl)n1)N1CCCCC1 | 3.1 to 3.7 µM | > 10 µM | 0.3 | > 10 µM |  |  |
| O=C(c1csc(-c2cccc(F)c2Cl)n1)N1CCOCC1 | > 10 µM | > 10 µM |  | > 10 µM |  |  |
| Cc1cc(-c2cccc3ccccc23)oc1C(=O)N1CCC(CO)CC1 | 1.03 to 2 µM | > 10 µM | 0.7 | > 10 µM |  |  |
| COCCNC(=O)c1sc(-c2cccc3ccccc23)nc1C | > 10 µM | > 10 µM |  | > 10 µM |  |  |
| Cc1cccc(-c2nc(C(=O)N3CCOCC3)cs2)c1C | 0.501 to 0.705 µM | > 10 µM | 0.7 | > 10 µM |  |  |
| O=C(c1nc(-c2cccc(Cl)c2Cl)cs1)N1CCOCC1 | 0.018 to 0.038 µM | > 10 µM | 0.8 | > 10 µM |  |  |
